Experimental data as given in ChEMBL document CHEMBL3593200, “NO-donor thiacarbocyanines as multifunctional agents for Alzheimer's disease” (Bioorg Med Chem, 2015).
The source made the active and inactive calls. No cut-off for these calls is given here.

Experiments:
[1] = Cytotoxicity against human hCMEC/D3 cells at 10 to 20 uM after 18 hrs by lactate dehydrogenase assay; format: cell-based; details: hcmec/d3, 18 h
[2] = target: T1, Amyloid-beta precursor protein (Homo sapiens, UniProt P05067); test: Inhibition of Amyloid beta (1 to 42) (unknown origin) aggregation assessed as amount of fibrils formation after 5 days by thioflavin T based spectrofluorimetric method
T1 sequence (P05067 whole entry): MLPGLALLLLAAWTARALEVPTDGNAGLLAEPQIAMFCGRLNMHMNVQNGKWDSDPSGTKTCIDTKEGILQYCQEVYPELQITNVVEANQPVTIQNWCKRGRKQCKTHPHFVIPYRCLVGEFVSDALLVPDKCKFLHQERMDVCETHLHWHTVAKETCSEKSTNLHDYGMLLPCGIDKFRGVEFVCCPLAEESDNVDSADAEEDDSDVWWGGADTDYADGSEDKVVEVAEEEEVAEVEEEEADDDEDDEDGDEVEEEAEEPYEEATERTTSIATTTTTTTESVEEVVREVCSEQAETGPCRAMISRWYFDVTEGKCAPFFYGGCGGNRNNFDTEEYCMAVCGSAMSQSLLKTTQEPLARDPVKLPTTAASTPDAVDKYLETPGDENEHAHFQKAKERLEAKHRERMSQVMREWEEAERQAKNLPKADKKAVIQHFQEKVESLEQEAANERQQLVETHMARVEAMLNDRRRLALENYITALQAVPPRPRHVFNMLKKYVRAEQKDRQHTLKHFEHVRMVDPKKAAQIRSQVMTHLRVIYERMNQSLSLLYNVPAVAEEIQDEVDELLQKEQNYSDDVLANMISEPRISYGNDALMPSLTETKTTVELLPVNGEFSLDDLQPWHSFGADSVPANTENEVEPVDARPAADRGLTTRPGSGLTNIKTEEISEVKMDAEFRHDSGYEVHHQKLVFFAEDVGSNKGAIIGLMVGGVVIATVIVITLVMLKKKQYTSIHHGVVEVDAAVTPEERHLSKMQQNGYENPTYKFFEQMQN

[3] = Cytotoxicity against human hCMEC/D3 cells up to 1 uM after 18 hrs by lactate dehydrogenase assay; format: cell-based; details: hcmec/d3, 18 h
Brain = test: Synaptic plasticity activity in hippocampal brain slices of C57BL/6 mouse assessed as protection against amyloid beta (1 to 42)-induced long-term potentiation inhibition after 20 mins; format: functional; parameters: scale not given: the % may be the effect or the level left
Summary of the method: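 Hippocampal slices (400 μm) from 30-day-old male C57BL/6 mice, recovered at 32°C in ACSF. Oligomerized Aβ42 (final 200 nM) was mixed with compound (final 2 μM), pre-incubated 30 min, then perfused 20 min before HFS. Schaffer collateral stimulation; CA1 fEPSP peak amplitude recorded 60 min post-HFS. LTP taken as mean over 55–60 min as % of baseline. Mean ± SEM, unpaired t-test.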

[4] = target: T1, Amyloid-beta precursor protein; test: Inhibition of Amyloid beta (1 to 40) (unknown origin) aggregation assessed as amount of fibrils formation after 2 hrs by thioflavin T based spectrofluorimetric method
Summary of the method: (§1)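 Aβ40 pretreated in HFIP to remove preaggregates, then 30 μM peptide incubated 2 h at room temperature with inhibitor in PBS pH 7.4 (2% HFIP, 5% DMSO). ThT (3 μM, in 50 mM phosphate pH 6.0) fluorescence read at ex 450/em 486 nm. Inhibition = 100 − [(Fi−Fb)/F0×100]. IC50 from 5–7 concentrations in triplicate, ≥3 independent experiments, nonlinear regression; weaker compounds given as % inhibition ± SE at 100 μM.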

[5] = target: T1, Amyloid-beta precursor protein; test: Inhibition of Amyloid beta (1 to 40) (unknown origin) aggregation assessed as amount of fibrils formation at 100 uM after 2 hrs by thioflavin T based spectrofluorimetric method; summary of the method: as §1
[6] = target: Soluble guanylate cyclase (Homo sapiens) (UniProt Q02153+O75343+P33402+Q02108); test: Activation of sGC in human hCMEC/D3 cells assessed as production of cGMP per million cells using [3H]-cGMP after 1 hr by liquid scintillation counting; format: cell-based; details: CMEC/D3
Summary of the method: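 hCMEC/D3 cells (1×10^6, collagen-coated wells, supplemented EBM-2, 37°C, 5% CO2) switched to Hepes-Ca2+ buffer pH 7.4 with 1 mM IBMX. Exposed 1 h at 37°C to 0.1, 1, 5 or 10 μM; SNP 1 mM as reference NO donor. Ethanol-permeabilized, residue taken up in Tris-EDTA pH 8. cGMP quantified by [3H]-cGMP competitive radioimmunoassay with scintillation counting against a [3H]-cGMP titration curve; expressed as pmol/10^6 cells. Mean ± SEM, one-way ANOVA.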

[7] = target: Microtubule-associated protein tau (Homo sapiens) (UniProt P10636); test: Inhibition of wild type human recombinant tau 2N4R aggregation assessed as reduction of formation rate and number of aggregates at 1 uM after 48 hrs using Congo Red staining
Microtubule-associated protein tau (Homo sapiens), sequence (P10636 whole entry): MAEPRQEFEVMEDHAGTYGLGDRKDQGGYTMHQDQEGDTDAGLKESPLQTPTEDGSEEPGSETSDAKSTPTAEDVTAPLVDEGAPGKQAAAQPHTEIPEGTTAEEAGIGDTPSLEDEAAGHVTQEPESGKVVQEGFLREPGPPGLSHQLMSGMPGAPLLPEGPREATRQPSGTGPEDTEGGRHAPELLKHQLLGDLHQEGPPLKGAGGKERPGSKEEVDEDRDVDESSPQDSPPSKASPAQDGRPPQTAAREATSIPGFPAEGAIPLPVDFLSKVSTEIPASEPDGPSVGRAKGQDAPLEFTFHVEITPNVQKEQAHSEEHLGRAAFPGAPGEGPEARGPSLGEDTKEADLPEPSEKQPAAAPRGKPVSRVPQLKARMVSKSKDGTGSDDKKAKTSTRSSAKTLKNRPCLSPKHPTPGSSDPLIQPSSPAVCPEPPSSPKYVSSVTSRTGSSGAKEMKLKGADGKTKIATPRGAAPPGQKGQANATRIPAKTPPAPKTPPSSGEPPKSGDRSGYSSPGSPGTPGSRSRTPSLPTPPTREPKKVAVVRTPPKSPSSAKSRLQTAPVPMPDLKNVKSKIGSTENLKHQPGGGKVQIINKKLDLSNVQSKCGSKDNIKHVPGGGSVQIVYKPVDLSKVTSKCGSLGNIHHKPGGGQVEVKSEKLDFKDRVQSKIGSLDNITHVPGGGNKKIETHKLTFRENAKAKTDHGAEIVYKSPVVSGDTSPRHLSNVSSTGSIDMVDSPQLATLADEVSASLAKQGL
Summary of the method: (§2)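 Recombinant human tau 2N4R, expressed in E. coli BL21(DE3), used at 8 μM with 300 μg/mL heparin in 35 mM MES pH 7.4, 1 mM DTT at 37°C, alone or with compound at 1 μM (final). Aliquots taken at 2 and 5 days, stained with Congo Red and examined under polarized light; also negatively stained with uranyl acetate for EM at 30,000 magnification.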

[8] = target: Microtubule-associated protein tau (Homo sapiens) (UniProt P10636); test: Inhibition of wild type human recombinant tau 2N4R aggregation assessed as reduction of formation rate and number of aggregates at 1 uM after 5 days using Congo Red staining; summary of the method: as §2

Row | IC50 [2] [µM] | IC50 [4] [µM] | inhibition [5] [%] | Activity [6] | inhibition [7] | inhibition [8] | inhibition [4] | Compound | Activity [1] | Activity [3] | Activity (Brain) [%]
1 |  | 21 |  | Dose-dependent effect | Active | Active |  | CCN1/C(=C/C=C/c2sc3ccccc3[n+]2CC)Sc2ccc(Oc3no[n+]([O-])c3S(=O)(=O)c3ccccc3)cc21.[I-] | Non-toxic | Non-toxic | 
2 | 0.8 | 7 |  | Dose-dependent effect |  |  |  | CCCOc1ccc2c(c1)N(CC)/C(=C/C=C/c1sc3ccccc3[n+]1CC)S2.[I-] | Non-toxic | Non-toxic | 
3 |  |  | 26 | Dose-dependent effect |  |  |  | CCN1/C(=C/C=C/c2sc3ccccc3[n+]2CC)Sc2ccc(OCc3no[n+]([O-])c3C(N)=O)cc21.[I-] | Non-toxic | Non-toxic | 
4 | 7.7 | 8.1 |  | Dose-dependent effect | Active | Active |  | CCN1/C(=C/C=C/c2sc3ccccc3[n+]2CC)Sc2ccc(OCCCO[N+](=O)[O-])cc21.[I-] | Non-toxic | Non-toxic | 69.3
5 | 1.6 | 1.8 |  | Dose-dependent effect | Active | Active |  | CCN1/C(=C/C=C/c2sc3ccccc3[n+]2CC)Sc2ccc(Oc3no[n+]([O-])c3-c3ccccc3)cc21.[I-] | Non-toxic | Non-toxic | 90.8

More lines, now with the values behind:

Row | Compound | IC50 [2] [µM] | IC50 [4] [µM] | inhibition [5] [%] | Activity [6] | inhibition [7] | inhibition [8] | inhibition [4] | Activity [1] | Activity [3] | Activity (Brain) [%]
6 | CCN1/C(=C/C=C/c2sc3ccccc3[n+]2CC)Sc2ccccc21.[I-] | 3.3 | 3.1 |  |  |  |  |  | Non-toxic | Non-toxic | 34.7
7 | CCN1/C(=C/C=C/c2sc3ccc(OCc4no[n+]([O-])c4C(N)=O)cc3[n+]2CC)Sc2ccc(OCc3no[n+]([O-])c3C(N)=O)cc21.O=S(=O)([O-])C(F)(F)F |  |  | 17 | Dose-dependent effect |  |  |  | Non-toxic | Non-toxic | 
8 | CCCOc1ccc2c(c1)N(CC)/C(=C/C=C/c1sc3ccc(OCCC)cc3[n+]1CC)S2.[I-] |  |  |  | Dose-dependent effect |  |  | inactive | Non-toxic | Non-toxic | 
9 | CCN1/C(=C/C=C/c2sc3ccc(OCCCO[N+](=O)[O-])cc3[n+]2CC)Sc2ccc(OCCCO[N+](=O)[O-])cc21.O=S(=O)([O-])C(F)(F)F |  |  | 26 | Dose-dependent effect | Active | Active |  | Non-toxic | Non-toxic | 
10 | CN(C)c1ccc2nc3ccc(=[N+](C)C)cc-3sc2c1 |  | 4.5 |  |  |  |  |  |  |  | 
